Lipid droplet: modulators of hepatic lipid droplet formation. AML12 mouse hepatocytes, oleate lipid droplets, BODIPY imaging. inhibition, % at 6.5 µM. hit rate 0.4% among 240,000. AID 1656;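 active means lipid droplet intensity inhibited by at least 50%, with more than 500 cells counted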
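Material – AML12 mouse liver cells · Also added – oleate loading, 100 µM · Compound dosing – 6.5 µM single-point dosing · Times – overnight treatment with compound plus oleate · Measured by – fluorescence imaging, 20x objective, two fields per well · Read-out – percent inhibition of filter-corrected integrated lipid droplet intensity per well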
PHOSPHO1 inh: inhibitors of human PHOSPHO1 phosphatase | recombinant PHOSPHO1, absorbance phosphatase assay | inhibition, % at 13.3 µM | hit rate 1.1% among 290,000 | AID 1565; in the data active means inhibition above about 60%
CHT inh: inhibits the human high affinity choline transporter; hit rate 0.86% among 310,000; CHT-expressing cells, membrane potential dye, choline response; active compounds read low; B-score at 10 µM;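 active means B-score over 3 SD under the library average, and starting fluorescence ratio not unusually high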;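 further: choline stimulus applied at its EC90 after an EC20 pre-addition; B-score computed on integrated fluorescence ratio after choline addition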
Target sequence (Q9GZV3 whole entry, looked up): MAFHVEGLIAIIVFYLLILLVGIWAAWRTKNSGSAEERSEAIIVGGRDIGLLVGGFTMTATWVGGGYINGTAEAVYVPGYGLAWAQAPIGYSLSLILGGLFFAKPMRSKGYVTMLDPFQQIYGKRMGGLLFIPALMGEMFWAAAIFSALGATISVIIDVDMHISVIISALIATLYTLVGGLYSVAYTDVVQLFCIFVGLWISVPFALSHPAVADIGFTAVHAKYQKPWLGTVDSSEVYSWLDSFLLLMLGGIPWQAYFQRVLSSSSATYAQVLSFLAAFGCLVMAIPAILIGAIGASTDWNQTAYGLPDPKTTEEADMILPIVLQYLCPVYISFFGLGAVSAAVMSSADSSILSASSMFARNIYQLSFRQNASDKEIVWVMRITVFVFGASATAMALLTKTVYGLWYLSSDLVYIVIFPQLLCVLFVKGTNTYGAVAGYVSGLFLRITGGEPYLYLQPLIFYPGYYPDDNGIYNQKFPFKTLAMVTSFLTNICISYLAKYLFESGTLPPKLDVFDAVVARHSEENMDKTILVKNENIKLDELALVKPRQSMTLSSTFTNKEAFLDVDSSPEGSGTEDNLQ
HSF1 activator: increases HSF-1 driven luciferase reporter signal | NIH3T3-HGL HSF-1 luciferase reporter, MG132, 8 h; 100% = twice DMSO control signal | activation, % at 9 µM | hit rate 1.7% among 300,000;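 active means mean replicate activation of at least 50% with a set share of replicates each reaching 50%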
CHT PAM: allosterically activates the human high affinity choline transporter | AID 488977 | B-score at 10 µM | CHT-expressing cells, membrane potential dye, choline EC20; active compounds read high; LV-AA mutant CHT in HEK293 cells | Q9GZV3 | hit rate 0.49% among 310,000;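 active means initial fluorescence not abnormally high and integrated response B-score, plate-corrected, over 3 SD above library mean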
HSF1 inhib: HSF1 inhibition; NIH3T3-HGL HSE-luciferase, MG132-induced, luminescence 8 h; active compounds read low; activity change, negative = inhibition, % at 7.5 µM (by protocol); hit rate 0.77% among 300,000; AID 2098;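 active means more than half of replicate wells show activity change below -50%, luminescence cut by over half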;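 further: luciferase reports HSF-1 transcriptional activity via heat shock element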
Hits are given with their value; 0 = inactive; - = not tested or not shown; ! = not active in a repeat. In the library only some 4.9% were active in any assay of this set; here they are far more common.

SMILES | Lipid droplet | PHOSPHO1 inh | CHT inh | HSF1 activator | CHT PAM | HSF1 inhib
Cc1ccc(N(C(=O)Cn2nnc(-c3ccc(C)o3)n2)C(C(=O)NC2CCCC2)c2ccncc2)cc1 (stereo not given) | 0 | 0 | 0 | 0 | 0 | 0
CCC(C)[C@H]1CNC(=S)N1CCC12CC3CC(CC(C3)C1)C2 (stereo not given in full) | 0 | 0 | 0 | 0 | 0 | 0
CCn1c(-c2cccs2)nc2ccccc21 | 0 | 0 | 0 | 0 | 0 | 0
CCC(Sc1ccc2nnc(-c3ccc(OC)c(OC)c3)n2n1)C(=O)O (stereo not given) | 0 | 60 | 0 | 0 | 0 | 0
COc1cc(/C=C2/C(=O)N(c3ccc([N+](=O)[O-])cc3)N=C2N2CCOCC2)ccc1O | 0 | 0 | 0 | 0 | 0 | 0
Cc1ccc(CN2CCN(Cc3cccc(OCCO)c3)CC2CCO)o1 (stereo not given) | 0 | 0 | 0 | 0 | 0 | -86
O=C1c2cccnc2Oc2ccc(Cl)cc2N1Cc1ccc(F)cc1 | 0 | 0 | 0 | 0 | 0 | -79
Cc1cccc(-c2nnc(SCc3ccc(C#N)cc3)n2Cc2ccco2)c1 | - | 64 | 0 | 0 | 0 | 0
C#CCOCCOCCOCCNc1nc(N2CCN(C(=O)[C@H](CCCCN)n3cc(C(N)CO)nn3)CC2)nc(N2CCN(C(=O)[C@H](CCCCN)n3cc(C(N)COC(=O)C(F)(F)F)nn3)CC2)n1 (stereo not given in full) | - | - | 0 | 0 | 7.1 | 0
CCN1C(=NCCc2cccs2)N[C@@H](c2cccs2)C(C(=O)OC)=C1C | - | 0 | 0 | 0 | 0 | -60
CCN(C(=O)c1cc2c(=O)[nH]c3ccc(C)cc3c2s1)c1ccccc1C | 0 | 0 | 0 | 0 | 0 | 0
CC(C)(C)c1nn(-c2ccccc2)c2[nH]c(=O)c(CNc3ccc4c(c3)OCCO4)cc12 | 0 | 0 | 0 | 0 | 0 | -64.9
Cn1ccnc1Sc1ccccc1[N+](=O)[O-] | 0 | 0 | 0 | 0 | 0 | 0
CN1CCN(c2oc(-c3ccccc3)nc2S(=O)(=O)c2ccc(Br)cc2)CC1 | 0 | 61.0 | 0 | 0 | 0 | 0
O=C(CSc1nnc(Cc2ccccc2)n1Cc1ccccc1)NCc1ccco1 | 0 | 0 | 0 | 0 | 0 | 0
Nn1cnnc1N/N=C/c1ccc(Cl)c([N+](=O)[O-])c1 | 0 | 0 | 0 | 0 | 0 | -98
COc1ccc(CCNc2nc(-c3ccncc3)cs2)cc1OC | 0 | 0 | 0 | 0 | 0 | 0
O=C(O)c1cccc(N/N=C(\N=Nc2ccccc2)c2ccccc2)c1 | - | - | -6.44 | 0 | 0 | 0
CCC(C)(C)NC(=O)C(c1ccc(C)cc1)N(Cc1cccs1)C(=O)c1ccc2c(c1)OCCO2 (stereo not given) | - | 0 | 0 | 55 | 0 | 0
COc1cccc(NC(=O)C(OC(=O)/C=C/c2ccc3c(c2)OCO3)c2ccccc2)c1 (stereo not given) | 0 | 0 | 0 | 54.2 | 0 | 0
N=c1c(C(=O)NC2CCCC2)cc2c(=O)n3ccccc3nc2n1Cc1ccccc1 | 0 | 0 | 0 | 0 | 0 | -91
Cc1ccc(N/C=C/C(=O)c2ccc(C)cc2)cc1 | 0 | 0 | 0 | 0 | 0 | 0
Cc1ccc2c(Cl)c(C(=O)NCC3CCCO3)sc2c1 (stereo not given) | - | 0 | 0 | 54 | 0 | 0
COc1ccc(-c2csc3ncnc(N4CCN(S(=O)(=O)c5ccc(Cl)s5)CC4)c23)cc1 | - | - | 0 | 0 | 0 | 0
CC(=O)N1CCc2cc(S(=O)(=O)NC(Cc3ccccc3)C(=O)NC3CCCCCC3)ccc21 (stereo not given) | 0 | 0 | 0 | 54 | 0 | 0
SMILES | Lipid droplet | PHOSPHO1 inh | CHT inh | HSF1 activator | CHT PAM | HSF1 inhib
CCOc1cc(N2CCOCC2)c(OCC)cc1NC(=O)c1ccco1 | 0 | 0 | 0 | 0 | 0 | 0
COC(=O)c1ccc(C#Cc2ccccc2)o1 | 0 | 0 | 0 | 0 | 0 | 0
COCCn1c(=NC(=O)c2ccc(S(=O)(=O)N3CCc4ccccc4C3)cc2)sc2cc(OC)ccc21 | 0 | 0 | 0 | 0 | 0 | 0
CC1(C)c2ccccc2-n2c1cc1oc(=O)cc(O)c1c2=O | 0 | 0 | 0 | 0 | 0 | 0
CC[C@@]1(O)C(=O)OCc2c1cc1n(c2=O)Cc2cc3c(N)cccc3nc2-1 | 0 | 0 | 0 | 50.4 | 0 | 0
CCCCOc1ccc(NC(=O)CN2CCN(CC)CC2)cc1 | 0 | 0 | 0 | 0 | 0 | 0
CCN1C(=O)[C@H]2[C@@H](c3ccc(C)cc3)N3C(=O)N(c4ccc(C)cc4)C(=O)[C@@]3(Cc3ccc(Cl)cc3)[C@H]2C1=O | 0 | 0 | 0 | 0 | 0 | 0
CCN1CCn2c3c(c4cc(C)ccc42)CCCC31 (stereo not given) | - | 0 | 0 | 0 | 0 | 0
CCOc1ccc(NC(=O)CC2C(=O)N(c3ccccc3)C(=O)N2CCc2cccs2)cc1 (stereo not given) | 0 | 0 | 0 | 0 | 0 | 0
CCN(CC)c1ccc(NC(=O)Nc2cccc(C(C)=O)c2)cc1 | 0 | 74.4 | 0 | 0 | 0 | 0
CCOC(=O)c1[nH]c2ccc(Br)cc2c1NC(=O)CCN1CCN(C(=O)OCC)CC1 | - | 65 | 0 | 0 | 0 | 0
COC(=O)c1ccsc1NC(=O)CCc1ccccc1 | 0 | 0 | 0 | 67 | 0 | 0
CCOC(=O)N/N=C/c1ccccc1F | - | 0 | 0 | 0 | 0 | 0
COc1ccc(C2=NN(C(=O)c3ccccc3)C(c3cccc([N+](=O)[O-])c3)C2)cc1 (stereo not given) | 0 | 0 | 0 | 0 | 0 | 0
Cc1ccc(/C=N/Nc2nc(C)cc(C)n2)cc1 | 0 | 0 | 0 | 0 | 0 | 0
Cn1cc([N+](=O)[O-])c(C(=O)Nc2cc(Oc3cccnc3)cc([N+](=O)[O-])c2)n1 | - | 0 | 0 | 142 | 0 | 0
CCn1c(SCC(=O)c2ccc(Cl)cc2)nnc1C(C)C | - | 0 | 0 | 145.4 | 0 | 0
COc1cccc(-c2ccc(=O)n(CC(=O)Nc3cc4c(cc3NC(C)=O)OCCO4)n2)c1 | - | 0 | 0 | 0 | 0 | 0
CCOc1ccc(C(=O)Nc2ccc(N3CCN(C)CC3)cc2)cc1Br | - | 0 | 0 | 0 | 0 | 0
O=C(N/N=C/c1ccc[nH]1)c1cc2ccccc2cc1O | 0 | 0 | 0 | 0 | 0 | 0
COc1ccc2[nH]cc(CCNC(=O)C3CC(=O)N(c4ccc(Cl)cc4)C3)c2c1 (stereo not given) | 0 | 0 | 0 | 0 | 0 | 0
CC(=O)c1cccc(NC(=O)c2cnn(-c3ccccc3)c2C)c1 | 0 | 0 | 0 | 0 | 0 | 0
CC(C)c1ccc(O)c(NC(=O)c2cccnc2)c1 | 0 | 0 | 0 | 0 | 0 | 0
CCc1ccc(OCC(=O)O/N=C(\N)c2ccccn2)cc1 | 0 | 0 | - | 64 | - | 0
Clc1cc2nc(-c3cccnc3Cl)[nH]c2cc1Cl | 0 | 0 | 0 | 55 | 0 | 0
SMILES | Lipid droplet | PHOSPHO1 inh | CHT inh | HSF1 activator | CHT PAM | HSF1 inhib
CCOC(=O)CCNC(=O)N1CCCC(C(=O)c2cccc(Cl)c2)C1 (stereo not given) | 0 | 0 | 0 | 0 | 0 | 0
CCN(CC)CCCNC(=O)c1ccc2c3n(nc2c1)-c1ccc(Cl)cc1CO3 | - | - | 0 | 0 | 0 | 0
CCOC(=O)CSc1nc2cc(C(=O)OC)ccc2c(=O)n1CCN1CCOCC1 | - | 70.5 | 0 | 0 | 0 | 0
Cc1ccc(/C=N/Nc2cccc(C(=O)O)c2)s1 | 0 | 0 | 0 | 0 | 0 | 0
C=CCNc1ncnc2c1cnn2-c1ccc(C)cc1C | 0 | 0 | 0 | 0 | 0 | 0
CC(=O)c1sc2nsc(SCCN3CCCCC3)c2c1N | 0 | 70 | 0 | 0 | 0 | 0
CCN(CC)CCCn1c2c(c(SCC(=O)Nc3ccc(C)c(F)c3)nc1=O)CCC2 | - | - | 0 | 0 | 0 | 0
COc1ccccc1NS(=O)(=O)c1cc2c3c(c1)CC(=O)N3CCC2 | 0 | 0 | 0 | 0 | 0 | 0
Cc1nn(C(C)(C)C)c(C)c1/C=N/OC(=O)Nc1ccc(Cl)c(Cl)c1 | 0 | 0 | 0 | 0 | 0 | -95.3
O=C(O)c1ccc(/C=N\Nc2ccc(S(=O)(=O)N3CCOCC3)cc2[N+](=O)[O-])cc1 | 0 | 0 | 0 | 0 | 0 | 0
CCCCCNc1nc(-c2ccccc2)cs1 | 0 | 0 | 0 | 55 | 0 | 0

Source: PubChem BioAssay
